In ChEMBL document CHEMBL1158568, “In silico directed chemical probing of the adenosine receptor family” (Bioorg Med Chem, 2010):

Assays:
Adenosine receptor A2a [1] = molecular target: T1, Adenosine receptor A2a (Homo sapiens, UniProt P29274); experiment: Displacement of [3H]ZM241385 from human adenosine A2A receptor expressed in human HeLa cells at 10 uM after 30 mins by beta scintillation counting; assay type: cell-based
Summary of the method: (§1)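 Membranes from HeLa-A2A cells, 10 lg protein, in 50 mM Tris–HCl, 1 mM EDTA, 10 mM MgCl2, 2 UI/mL adenosine deaminase, pH 7.4; 3 nM [3H]ZM241385, 30 min at 25 °C, duplicates. 50 µM NECA defined non-specific binding. Single 10 µM point or six concentrations 10 nM–100 µM; Ki by Cheng–Prusoff.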

[2] = molecular target: T2, Adenosine receptor A1 (Homo sapiens) (UniProt P30542); experiment: Displacement of [3H]DPCPX from human adenosine A1 receptor expressed in CHO cells at 10 uM after 60 mins by beta scintillation counting; assay type: cell-based
T2 sequence (whole entry): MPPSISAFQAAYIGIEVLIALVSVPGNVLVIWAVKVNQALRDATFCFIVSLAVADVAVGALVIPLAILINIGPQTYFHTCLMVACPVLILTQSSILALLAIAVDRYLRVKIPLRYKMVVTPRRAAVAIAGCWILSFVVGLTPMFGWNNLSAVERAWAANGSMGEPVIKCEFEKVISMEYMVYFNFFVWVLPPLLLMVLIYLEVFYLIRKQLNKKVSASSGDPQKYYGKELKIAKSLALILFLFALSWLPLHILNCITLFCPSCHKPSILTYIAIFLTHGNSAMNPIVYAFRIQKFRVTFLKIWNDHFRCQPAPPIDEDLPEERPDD
Summary of the method: (§2)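 Membranes of CHO-A1 cells (15 lg protein) in 20 mM Hepes, 100 mM NaCl, 10 mM MgCl2, 2 units/ml adenosine deaminase, pH 7.4, with 2 nM [3H]DPCPX; 60 min at 25 °C, duplicates. Non-specific binding with 10 µM (R)-PIA. Filtration, scintillation counting. Single point at 10 µM or six concentrations 10 nM–100 µM; Ki by Cheng–Prusoff.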

[3] = molecular target: T3, Adenosine receptor A3 (Homo sapiens) (UniProt P0DMS8); experiment: Displacement of [3H]NECA from human adenosine A3 receptor expressed in human HeLa cells at 10 uM after 180 mins by beta scintillation counting; assay type: cell-based
T3 sequence (whole entry): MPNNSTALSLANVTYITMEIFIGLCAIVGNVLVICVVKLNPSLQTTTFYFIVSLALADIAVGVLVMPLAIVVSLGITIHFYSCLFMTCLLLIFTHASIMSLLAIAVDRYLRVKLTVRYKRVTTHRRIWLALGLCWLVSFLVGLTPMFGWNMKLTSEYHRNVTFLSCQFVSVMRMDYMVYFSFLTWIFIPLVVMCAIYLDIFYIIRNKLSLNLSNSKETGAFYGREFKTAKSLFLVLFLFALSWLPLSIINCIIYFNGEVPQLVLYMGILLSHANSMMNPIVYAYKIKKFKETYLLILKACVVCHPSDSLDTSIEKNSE
Summary of the method: (§3)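 HeLa-A3 membranes (90 lg protein) in 50 mM Tris–HCl, 1 mM EDTA, 5 mM MgCl2, 2 UI/mL adenosine deaminase, pH 7.4; 30 nM [3H]NECA, 180 min at 25 °C, triplicates, GF/B filtration. Non-specific with 100 µM (R)-PIA. Tested at 10 µM or six concentrations 10 nM–100 µM; Ki by Cheng–Prusoff.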

[4] = molecular target: T4, Alpha-2A adrenergic receptor (Homo sapiens) (UniProt P08913); experiment: Displacement of [3H]MK912 from human adrenergic alpha2A receptor expressed in CHO cells at 10 uM after 30 mins by beta scintillation counting; assay type: cell-based
T4 sequence (whole entry): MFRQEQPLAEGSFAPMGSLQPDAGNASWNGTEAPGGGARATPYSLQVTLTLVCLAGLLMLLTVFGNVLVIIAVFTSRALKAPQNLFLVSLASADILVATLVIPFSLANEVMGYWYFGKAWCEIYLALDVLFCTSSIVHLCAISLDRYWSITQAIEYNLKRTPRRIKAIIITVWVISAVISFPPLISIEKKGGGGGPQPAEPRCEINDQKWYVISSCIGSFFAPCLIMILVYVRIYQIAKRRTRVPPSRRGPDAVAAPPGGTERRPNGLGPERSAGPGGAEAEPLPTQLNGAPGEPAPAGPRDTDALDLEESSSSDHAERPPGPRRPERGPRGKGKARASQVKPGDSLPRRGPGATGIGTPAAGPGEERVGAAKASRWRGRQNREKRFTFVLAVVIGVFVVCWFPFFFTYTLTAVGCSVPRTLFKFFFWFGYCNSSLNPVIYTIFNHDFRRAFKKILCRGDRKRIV
Summary of the method: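 CHO-a2A membranes (25 lg protein) in 25 mM Na2PO4, pH 7.4, with 0.37 nM [3H]MK-912 and compound at 10 µM; 30 min at 25 °C, duplicates. Non-specific binding with 100 µM norepinephrine; filtration and scintillation counting.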

[5] = molecular target: 5-hydroxytryptamine receptor 7 (Homo sapiens) (UniProt P34969); experiment: Displacement of [3H]SB269970 from human 5HT7 receptor expressed in HEK293 cells at 10 uM after 60 mins by beta scintillation counting; assay type: cell-based
Summary of the method: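 HEK-293-5-HT7 membranes (5 lg protein) in 50 mM Tris–HCl, 4 mM CaCl2, 1 mM ascorbic acid, 0.1 mM pargyline, pH 7.4; 2 nM [3H]SB269970, compound at 10 µM, 60 min at 37 °C, duplicates. Non-specific defined with 25 µM clozapine.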

Adenosine receptor A3 [6] = molecular target: T5, Adenosine receptor A3 (Homo sapiens, UniProt P0DMS8); experiment: Antagonist activity at human adenosine A3 receptor expressed in forskolin-stimulated CHO cells assessed as inhibition of […]-induced decrease in cAMP level pre-incubated for 15 mins by enzyme immunoassay; assay type: functional, cell-based
T5 sequence (P0DMS8 whole entry): T3 sequence (whole entry)
Summary of the method: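 Using CHO-A3 cells (20,000/well, DMEM F-12, 10% FCS), test compound plus 30 µM rolipram pre-incubated 15 min at 37 °C; 1 µM NECA added 15 min, then 10 µM forskolin 3 min. cAMP by enzyme immunoassay at 450 nm; pKB by Leff–Dougall equation.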

[7] = molecular target: T6, Adenosine receptor A2b (Homo sapiens) (UniProt P29275); experiment: Displacement of [3H]DPCPX from human adenosine A2B receptor expressed in HEK293 cells at 10 uM after 30 mins by beta scintillation counting; assay type: cell-based
T6 sequence (whole entry): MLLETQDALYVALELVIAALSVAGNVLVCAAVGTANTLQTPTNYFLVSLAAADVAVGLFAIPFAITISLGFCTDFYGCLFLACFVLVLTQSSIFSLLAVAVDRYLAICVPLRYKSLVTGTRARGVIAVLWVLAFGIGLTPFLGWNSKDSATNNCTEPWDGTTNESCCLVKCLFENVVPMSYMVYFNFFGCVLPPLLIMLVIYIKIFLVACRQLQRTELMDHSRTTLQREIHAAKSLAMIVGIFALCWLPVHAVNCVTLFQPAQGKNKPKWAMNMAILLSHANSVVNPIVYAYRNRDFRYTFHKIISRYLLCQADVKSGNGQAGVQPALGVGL

Adenosine receptor A3 [8] = molecular target: T5, Adenosine receptor A3; experiment: Displacement of [3H]NECA from human adenosine A3 receptor expressed in human HeLa cells after 180 mins by beta scintillation counting; assay type: cell-based; summary of the method: as §3
[9] = molecular target: Histamine H1 receptor (Homo sapiens) (UniProt P35367); experiment: Displacement of [3H]pyrilamine from human histamine H1 receptor expressed in CHO cells at 10 uM after 60 mins by beta scintillation counting; assay type: cell-based
Summary of the method: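 CHO-H1 membranes (1 lg protein) in 50 mM Tris–HCl pH 7.4 with 2 nM [3H]pyrilamine and compound at 10 µM; 60 min at 27 °C, duplicates. 10 µM triprolidine for non-specific binding; GF/C filtration, scintillation counting.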

Adenosine receptor A1 [10] = molecular target: T7, Adenosine receptor A1 (Homo sapiens, UniProt P30542); experiment: Displacement of [3H]DPCPX from human adenosine A1 receptor expressed in CHO cells after 60 mins by beta scintillation counting; assay type: cell-based; summary of the method: as §2
T7 sequence (P30542 whole entry): T2 sequence (whole entry)

Adenosine receptor A1 [11] = molecular target: T7, Adenosine receptor A1; experiment: Antagonist activity at human adenosine A1 receptor expressed in forskolin-stimulated CHO cells assessed as inhibition of […]-induced decrease in cAMP level pre-incubated for 15 mins by enzyme immunoassay; assay type: functional, cell-based
Summary of the method: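 CHO-A1 cells, 20,000/well, grown in EMEM F-12 with 10% FCS; washed, pre-incubated 15 min at 37 °C with 20 µM rolipram plus test compound, then 0.1 µM NECA 15 min and 3 µM forskolin 3 min. Intracellular cAMP read by enzyme immunoassay at 450 nm; pKB from IC50 by Leff–Dougall equation.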

Adenosine receptor A2a [12] = molecular target: T1, Adenosine receptor A2a; experiment: Displacement of [3H]ZM241385 from human adenosine A2A receptor expressed in human HeLa cells after 30 mins by beta scintillation counting; assay type: cell-based; summary of the method: as §1
Adenosine receptor A2a [13] = molecular target: T1, Adenosine receptor A2a; experiment: Antagonist activity at human adenosine A2A receptor expressed in CHO cells assessed as inhibition of […]-induced cAMP accumulation pre-incubated for 15 mins by enzyme immunoassay; assay type: functional, cell-based
Summary of the method: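 CHO-A2A cells, 10,000/well, in DMEM F-12 with 10% FCS; pre-incubated 15 min at 37 °C with 30 µM rolipram and test compound, then stimulated with 1 µM NECA for 15 min. cAMP measured by enzyme immunoassay at 450 nm; antagonist pKB derived from IC50 via Leff–Dougall equation.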

Adenosine receptor A2b [14] = molecular target: T8, Adenosine receptor A2b (Homo sapiens, UniProt P29275); experiment: Antagonist activity at human adenosine A2B receptor expressed in HEK293 cells assessed as inhibition of […]-induced cAMP accumulation pre-incubated for 15 mins by enzyme immunoassay; assay type: functional, cell-based
T8 sequence (P29275 whole entry): T6 sequence (whole entry)
Summary of the method: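 HEK-293 A2B cells seeded 10,000/well in EMEM F-12 with 10% FCS; 15 min pre-incubation at 37 °C with 30 µM rolipram and test compound, followed by 10 µM NECA for 15 min. Enzyme-immunoassay readout of intracellular cAMP at 450 nm; pKB by Leff–Dougall equation.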

Adenosine receptor A2b [15] = molecular target: T8, Adenosine receptor A2b; experiment: Displacement of [3H]DPCPX from human adenosine A2B receptor expressed in HEK293 cells after 30 mins by beta scintillation counting; assay type: cell-based

Chain of 5-hydroxytryptamine receptor 7 (Homo sapiens) (P34969 whole entry): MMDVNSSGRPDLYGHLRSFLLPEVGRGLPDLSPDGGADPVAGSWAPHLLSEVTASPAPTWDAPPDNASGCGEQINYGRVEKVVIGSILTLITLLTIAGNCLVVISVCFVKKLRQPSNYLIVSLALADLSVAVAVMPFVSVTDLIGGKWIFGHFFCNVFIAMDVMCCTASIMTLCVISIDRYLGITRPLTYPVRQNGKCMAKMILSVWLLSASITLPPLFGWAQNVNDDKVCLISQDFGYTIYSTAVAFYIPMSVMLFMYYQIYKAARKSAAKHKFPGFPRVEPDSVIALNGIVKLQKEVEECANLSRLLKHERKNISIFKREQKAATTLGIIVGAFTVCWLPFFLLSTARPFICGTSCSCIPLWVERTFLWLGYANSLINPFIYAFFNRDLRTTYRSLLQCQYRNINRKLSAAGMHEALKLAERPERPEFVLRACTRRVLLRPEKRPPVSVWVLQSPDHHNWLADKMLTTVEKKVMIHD
T1 sequence (P29274 whole entry): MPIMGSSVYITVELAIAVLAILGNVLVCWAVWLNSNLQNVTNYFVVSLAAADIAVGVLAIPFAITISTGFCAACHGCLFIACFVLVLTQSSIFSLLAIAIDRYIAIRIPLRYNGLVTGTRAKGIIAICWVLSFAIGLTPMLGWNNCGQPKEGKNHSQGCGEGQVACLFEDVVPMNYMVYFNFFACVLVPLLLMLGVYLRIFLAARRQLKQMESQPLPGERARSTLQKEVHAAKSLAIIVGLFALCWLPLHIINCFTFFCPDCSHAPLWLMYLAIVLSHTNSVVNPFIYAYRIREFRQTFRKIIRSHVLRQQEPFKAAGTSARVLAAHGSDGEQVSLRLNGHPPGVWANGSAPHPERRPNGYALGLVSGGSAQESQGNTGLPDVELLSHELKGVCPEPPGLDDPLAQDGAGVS
Chain of Histamine H1 receptor (Homo sapiens) (P35367 whole entry): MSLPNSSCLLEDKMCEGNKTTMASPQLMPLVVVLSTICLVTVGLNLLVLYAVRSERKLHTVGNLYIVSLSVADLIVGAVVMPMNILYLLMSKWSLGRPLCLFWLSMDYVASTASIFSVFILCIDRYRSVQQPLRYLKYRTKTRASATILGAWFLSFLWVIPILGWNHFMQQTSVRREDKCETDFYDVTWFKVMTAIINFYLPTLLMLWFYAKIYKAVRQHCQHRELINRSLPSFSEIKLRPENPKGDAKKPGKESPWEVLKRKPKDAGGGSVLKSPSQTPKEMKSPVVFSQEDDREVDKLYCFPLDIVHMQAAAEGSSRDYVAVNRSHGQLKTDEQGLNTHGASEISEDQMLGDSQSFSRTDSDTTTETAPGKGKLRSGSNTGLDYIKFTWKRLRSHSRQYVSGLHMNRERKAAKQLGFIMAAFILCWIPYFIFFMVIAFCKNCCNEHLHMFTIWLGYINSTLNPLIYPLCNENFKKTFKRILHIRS

| Compound | inhibition (Adenosine receptor A2a [1]) [%] | inhibition [2] [%] | inhibition [3] [%] | inhibition [7] [%] | further results |
| --- | --- | --- | --- | --- | --- |
| COc1cn(-c2ccccc2)nc1C(=O)Nc1ccc(C)cn1 | 59.6 | 51.9 |  |  |  |
| Cc1ccc(-c2ncc3[nH]c(=O)n(Cc4ccccc4)c3n2)cc1 | 20 | 37.5 | 71.1 | 2.6 | Activity [4]: 18%; Activity [5]: 1%; pKb (Adenosine receptor A3 [6]): 6.3; Ki (Adenosine receptor A3 [8]): 316 nM; Activity [9]: 17% |
| O=C(/N=C1\c2ccccc2CN1c1ncccn1)Nc1ccccc1 | 6.7 | 38.5 |  |  |  |
| NC(=O)c1nc(-c2ccccc2O)nc2c1ncn2Cc1ccccc1 | 22.9 | 11.1 | 10.9 | 9.5 |  |
| OC1=NCC2C(C=NN2Cc2ccccc2)C(c2ccc(Br)cc2)S1 (stereo not given) | 8.1 | 18.8 |  |  |  |
| CCO/C=N/c1c(C#N)ncn1Cc1ccccc1 | 15.2 | 9.8 | 1.9 | 2 |  |
| CN1N=C(C(=O)Nc2ccc(Cl)cn2)C2COc3ccccc3C21 (stereo not given) | 13.3 | 8 |  |  |  |
| Cc1ccc(-n2cnc3c(N4CCSCC4)nc(-c4ccc(C#N)cc4)nc32)cc1 | 14.3 | 6.8 | 1.9 | 4.3 |  |
| CCO/C(C)=N/c1c(C#N)ncn1Cc1ccccc1 | 9.8 | 1.2 | 28 | 9.9 |  |
| C=CCOc1cccc(-c2nc(O)c3c4ccccc4c(=O)n(CC)n23)c1 | 10.9 | 87.3 | 39 | 5 | Ki (Adenosine receptor A1 [10]): 15.8 nM; Activity [4]: 14%; Activity [5]: 20%; pKb (Adenosine receptor A1 [11]): 6.8; Activity [9]: 42% |
| Cc1ccc(-c2nc(C(=O)Nc3ccccn3)c3n2CCCCC3)cc1 | 68.9 | 38.9 |  | 19 | Ki (Adenosine receptor A2a [12]): 2510 nM; Activity [4]: 12%; Activity [5]: 18%; pKb (Adenosine receptor A2a [13]): 5.1; Ki (Adenosine receptor A3 [8]): 3160 nM; Activity [9]: 39% |
| COc1ccc(-c2nc(N3CCOCC3)c3ncn(-c4ccc(F)cc4)c3n2)cc1 | 5 | 18.8 | 31.8 | 3 |  |
| N=C1c2c(C(N)=O)nc(-c3ccccc3O)n2CN1c1ccc(O)cc1 | 15.2 | 26.8 | 26.1 | 55.4 | Activity [4]: 28%; Activity [5]: 11%; pKb (Adenosine receptor A2b [14]): 5.7; Ki (Adenosine receptor A2b [15]): 1580 nM; Activity [9]: 17% |
| O=C(Nc1ccco1)c1nc2nc(-c3cccs3)cc(C(F)(F)F)c2s1 | 70.5 | 60.7 |  |  |  |
| Cc1cc(NC(=O)C2=C3N=C(c4cccs4)C=C(C(F)(F)F)N3NC2)no1 | 63 | 79 |  |  |  |
| Cc1ccc(-n2cnc3c(N4CCOCC4)nc(-c4ccc(C#N)cc4)nc32)cc1 | 6.1 | 7.6 | 3 | 6.8 |  |
| N#Cc1ccc(-c2nc(N3CCCCC3)c3ncn(-c4ccc(F)cc4)c3n2)cc1 | 0.4 | 0.8 | 15.1 | 6.9 |  |
| NC(=O)c1nc(-c2cccc(O)c2)nc2c1ncn2-c1ccccc1 | 4.5 | 25.5 | 23.1 | 0.5 |  |
